Experimental data from ChEMBL document CHEMBL1828561, “Identification of a potent and selective free fatty acid receptor 1 (FFA1/GPR40) agonist with favorable physicochemical and in vitro ADME properties” (J Med Chem, 2011).
≈ marks a conversion by molar mass, not a printed value.

Legend:
[1] = biological target: T1, Free fatty acid receptor 1 (Homo sapiens, UniProt O14842); assay: Agonist activity at human FFA1 receptor expressed in human 1321N1 cells assessed as calcium mobilization by fluorescence spectrophotometry; format: functional, cell-based
[2] = biological target: T1, Free fatty acid receptor 1; assay: Agonist activity at human FFA1 receptor expressed in human 1321N1 cells assessed as calcium mobilization by fluorescence spectrophotometry relative to 10 uM TUG-20; format: functional, cell-based
Summary of the method: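 Human FFA1 stably expressed in 1321N1 cells kept under G418 selection, 30000–40000 cells/well. After 24 h, washed in Krebs-HEPES pH 7.4 and loaded 1 h at 37 °C with 1.5 μM Oregon Green 488 BAPTA-1/AM. Compound injected at 10-fold concentration at 37 °C; fluorescence ex 485/em 520 nm over 50 × 0.4 s. Efficacy as % of maximal response to 10 μM TUG-20.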

[3] = Apparent permeability across methotrexate treated human HT-29 cells; format: ADME, cell-based
Summary of the method: (§1)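 HT29-MTX mucus-producing cells, passage 32, grown 23 days (TEER > 750 Ω cm²). Compound at 100 μM (10 mM DMSO stock diluted 1:100 in buffer). […] Non-permeated drug measured for recovery. Monolayer integrity checked by 20 μM carboxyfluorescein after 1 h and TEER.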

[4] = Permeability across methotrexate treated human HT-29 cells assessed as compound recovery; format: ADME, cell-based; conditions: read-out: Activity; summary of the method: as §1
[5] = Aqueous solubility of the compound in PBS at pH 7.4; format: physicochemical
Summary of the method: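 Solubility measured in PBS at pH 7.4.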

[6] = Octanol-phosphate buffer partition coefficient, log D of the compound at pH 7.4 by HPLC analysis; format: physicochemical
[7] = Chemical stability of the compound in PBS at 37 degC for 12 days; format: physicochemical; conditions: read-out: Stability
Summary of the method: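 Stability followed in PBS at 37 °C over 12 days.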

[8] = Plasma protein binding in human; format: ADME, cell-free; conditions: read-out: PPB (converted)
[9] = tested on: Liver; assay: Metabolic stability in human liver S9 fraction; format: ADME, subcellular
[10] = biological target: T2, CYP1A2 (Homo sapiens, UniProt P05177); assay: Inhibition of CYP1A2 at 10 uM; format: ADME
T2 sequence (P05177 whole entry): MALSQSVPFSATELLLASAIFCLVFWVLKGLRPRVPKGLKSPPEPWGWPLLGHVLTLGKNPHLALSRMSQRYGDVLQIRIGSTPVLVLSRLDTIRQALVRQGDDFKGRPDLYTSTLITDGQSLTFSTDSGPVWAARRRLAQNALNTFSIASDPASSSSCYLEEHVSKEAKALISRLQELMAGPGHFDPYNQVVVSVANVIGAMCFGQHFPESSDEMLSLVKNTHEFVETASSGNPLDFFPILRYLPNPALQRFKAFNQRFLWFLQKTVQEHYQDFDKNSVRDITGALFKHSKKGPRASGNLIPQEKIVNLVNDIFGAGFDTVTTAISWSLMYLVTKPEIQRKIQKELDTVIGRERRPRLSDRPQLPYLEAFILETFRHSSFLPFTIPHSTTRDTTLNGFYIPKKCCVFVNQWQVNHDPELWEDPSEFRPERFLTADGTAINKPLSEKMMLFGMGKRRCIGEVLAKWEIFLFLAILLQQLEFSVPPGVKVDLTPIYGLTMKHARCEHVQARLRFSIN

[11] = biological target: CYP2C9 (Homo sapiens, UniProt P11712); assay: Inhibition of CYP2C9 at 10 uM; format: ADME
[12] = biological target: CYP2C19 (Homo sapiens, UniProt P33261); assay: Inhibition of CYP2C19 at 10 uM; format: ADME
[13] = biological target: CYP2D6 (Homo sapiens, UniProt P10635); assay: Inhibition of CYP2D6 at 10 uM; format: ADME
[14] = biological target: CYP3A4 (Homo sapiens, UniProt P08684); assay: Inhibition of CYP3A4 at 10 uM; format: ADME
[15] = Inhibition of P-glycoprotein at 100 uM
Summary of the method: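 P-glycoprotein inhibition tested at 100 μM compound.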

[16] = Apparent permeability from apical to basolateral side of human Caco2/TC7 cells; format: ADME, cell-based; conditions: Caco-2
Summary of the method: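 Caco-2 TC7 monolayers, apical to basolateral transport at pH 6.5 apical/7.4 basolateral.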

[17] = Octanol-water partition coefficient, log D of the compound at pH 7.4 by HPLC analysis; format: physicochemical
Summary of the method: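 Distribution between n-octanol and water (PBS), pH 7.4, determined experimentally.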

T1 sequence (O14842 whole entry): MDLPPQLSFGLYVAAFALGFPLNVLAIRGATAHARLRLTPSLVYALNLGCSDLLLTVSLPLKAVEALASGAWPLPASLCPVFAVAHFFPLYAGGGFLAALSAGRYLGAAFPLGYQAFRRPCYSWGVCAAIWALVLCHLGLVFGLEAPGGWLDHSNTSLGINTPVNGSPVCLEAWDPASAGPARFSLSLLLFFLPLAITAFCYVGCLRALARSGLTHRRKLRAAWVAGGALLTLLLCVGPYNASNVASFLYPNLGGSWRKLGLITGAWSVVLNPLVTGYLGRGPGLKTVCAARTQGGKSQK
Chain of CYP2C9 (P11712 whole entry): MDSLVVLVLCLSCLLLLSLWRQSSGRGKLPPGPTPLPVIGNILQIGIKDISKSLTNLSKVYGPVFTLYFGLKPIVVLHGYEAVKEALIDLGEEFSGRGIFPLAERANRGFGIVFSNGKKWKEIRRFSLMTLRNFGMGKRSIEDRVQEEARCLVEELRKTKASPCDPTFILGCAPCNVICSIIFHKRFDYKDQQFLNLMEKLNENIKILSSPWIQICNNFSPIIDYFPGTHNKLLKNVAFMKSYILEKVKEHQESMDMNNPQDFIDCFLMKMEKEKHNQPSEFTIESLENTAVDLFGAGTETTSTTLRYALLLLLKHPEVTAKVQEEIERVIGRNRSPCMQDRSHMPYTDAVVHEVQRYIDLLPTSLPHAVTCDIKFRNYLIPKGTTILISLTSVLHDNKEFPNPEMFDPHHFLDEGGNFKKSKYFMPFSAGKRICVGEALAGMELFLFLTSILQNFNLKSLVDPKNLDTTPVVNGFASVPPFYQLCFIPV
Chain of CYP2D6 (P10635 whole entry): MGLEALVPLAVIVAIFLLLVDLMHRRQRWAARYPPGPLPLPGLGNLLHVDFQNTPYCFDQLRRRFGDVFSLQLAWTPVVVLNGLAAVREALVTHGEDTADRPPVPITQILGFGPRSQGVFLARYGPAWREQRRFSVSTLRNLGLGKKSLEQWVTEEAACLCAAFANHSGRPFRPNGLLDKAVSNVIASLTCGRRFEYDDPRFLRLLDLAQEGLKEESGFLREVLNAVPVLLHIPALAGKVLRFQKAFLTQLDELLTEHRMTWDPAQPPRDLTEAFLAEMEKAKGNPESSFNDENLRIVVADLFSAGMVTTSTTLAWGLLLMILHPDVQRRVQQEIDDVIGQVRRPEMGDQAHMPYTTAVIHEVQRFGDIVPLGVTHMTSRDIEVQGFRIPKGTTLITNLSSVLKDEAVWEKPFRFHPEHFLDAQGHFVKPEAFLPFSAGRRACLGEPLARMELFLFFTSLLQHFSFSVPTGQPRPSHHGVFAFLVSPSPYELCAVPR
Chain of CYP2C19 (P33261 whole entry): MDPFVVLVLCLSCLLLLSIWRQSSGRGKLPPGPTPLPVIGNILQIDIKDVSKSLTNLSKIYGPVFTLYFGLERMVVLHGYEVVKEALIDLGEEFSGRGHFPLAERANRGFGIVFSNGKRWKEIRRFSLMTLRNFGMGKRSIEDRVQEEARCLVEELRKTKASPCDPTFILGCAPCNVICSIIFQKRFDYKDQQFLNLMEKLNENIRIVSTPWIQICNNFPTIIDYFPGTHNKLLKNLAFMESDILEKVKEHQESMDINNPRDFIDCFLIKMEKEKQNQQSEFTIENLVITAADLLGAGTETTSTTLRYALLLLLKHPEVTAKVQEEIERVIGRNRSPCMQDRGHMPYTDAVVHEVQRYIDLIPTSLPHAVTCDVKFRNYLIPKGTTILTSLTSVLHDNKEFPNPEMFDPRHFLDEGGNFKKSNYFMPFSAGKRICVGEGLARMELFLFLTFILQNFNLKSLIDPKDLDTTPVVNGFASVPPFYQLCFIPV
Chain of CYP3A4 (P08684 whole entry): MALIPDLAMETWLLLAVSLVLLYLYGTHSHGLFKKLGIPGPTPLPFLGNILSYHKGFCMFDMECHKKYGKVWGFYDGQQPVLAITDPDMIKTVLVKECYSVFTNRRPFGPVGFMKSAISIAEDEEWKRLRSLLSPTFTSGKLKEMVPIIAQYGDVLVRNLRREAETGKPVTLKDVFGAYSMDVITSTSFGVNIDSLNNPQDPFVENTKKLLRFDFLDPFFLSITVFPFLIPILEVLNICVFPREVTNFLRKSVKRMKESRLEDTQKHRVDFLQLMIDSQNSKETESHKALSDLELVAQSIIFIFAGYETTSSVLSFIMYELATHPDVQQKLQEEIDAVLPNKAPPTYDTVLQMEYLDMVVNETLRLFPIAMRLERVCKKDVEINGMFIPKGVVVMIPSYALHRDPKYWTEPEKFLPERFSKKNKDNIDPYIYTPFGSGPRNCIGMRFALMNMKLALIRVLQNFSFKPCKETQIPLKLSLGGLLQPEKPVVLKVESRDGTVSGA

SMILES	EC50 [1] [nM]	Efficacy [2] [%]	also measured
O=C(O)CCc1ccc(C#Cc2cccnc2Cl)cc1	603	91	–
COc1nccc(C#Cc2ccc(CCC(=O)O)cc2)n1	9550	109	–
CC(C(=O)O)c1cccc(C(=O)c2ccccc2)c1 (centres undefined) [KETOPROFEN]	–	–	Papp [3]: 15.1 ×10⁻⁶ cm/s; recovery [4]: 80%
Cc1cnc(F)c(C#Cc2ccc(CCC(=O)O)cc2)c1	661	98	–
Cc1c(C#Cc2ccc(CCC(=O)O)cc2)cc(Cl)nc1Cl	43.7	91	–
O=C(O)CCc1ccc(C#Cc2ccnc(Cl)n2)cc1	9120	131	–
O=C(O)CCc1ccc(C#Cc2cncs2)cc1	3890	99	–
Cc1cnc(Cl)nc1C#Cc1ccc(CCC(=O)O)cc1	4270	121	–
Cc1ccsc1C#Cc1ccc(CCC(=O)O)cc1	75.9	100	–
O=C(O)CCc1ccc(C#Cc2cccs2)cc1	251	97	–
C=CCc1c(C#Cc2ccc(CCC(=O)O)cc2)ccnc1Cl	316	97	–
O=C(O)CCc1ccc(C#Cc2ncccc2[N+](=O)[O-])cc1	–	87	–
O=C(O)C1CC1c1ccc(C#Cc2cc(Cl)nc(Cl)c2)cc1 (racemic)	–	96	–
Cc1cc(C#Cc2ccc(CCC(=O)O)cc2)nc(Cl)n1	2750	110	–

Now from value to compound, other results behind:

EC50 [1] [nM]	Efficacy [2] [%]	SMILES	also measured
4070	100	O=C(O)CCc1ccc(C#Cc2ccncc2)cc1	–
186	97	O=C(O)CCc1ccc(C#Cc2ccnc(-c3ccccc3)c2)cc1	–
135	101	Cc1c(C#Cc2ccc(CCC(=O)O)cc2)ccnc1Cl	–
79.4	125	O=C(O)CCc1ccc(C#Cc2ccnc3cc(Cl)ccc23)cc1	–
–	102	Cc1cc(C#Cc2ccc(CCC(=O)O)cc2)ccn1	–
295	94	O=C(O)CCc1ccc(C#Cc2ccnc(Cl)c2)cc1	–
525	98	COc1cc(C#Cc2ccc(CCC(=O)O)cc2)ccn1	–
178	99	Cc1cnc(F)cc1C#Cc1ccc(CCC(=O)O)cc1	–
794	101	O=C(O)CCc1ccc(C#Cc2ccnc(Cl)c2Cc2ccccc2)cc1	–
513	98	O=C(O)CCc1ccc(C#Cc2ccnc(F)c2)cc1	–
708	98	O=C(O)CCc1ccc(C#Cc2ccc(Cl)nc2)cc1	–
120	101	Cc1c(C#Cc2ccc(CCC(=O)O)cc2)ccnc1F	–
6030	96	O=C(O)CCc1ccc(C#Cc2cccnc2)cc1	–
13200	98	O=C(O)CCc1ccc(C#Cc2ccccn2)cc1	–
45.7	102	Cc1ccccc1C#Cc1ccc(CCC(=O)O)cc1	solubility [5]: 174 µM (≈ 46 µg/mL); logD [6]: 2.34; remaining at 288 h [7]: 99.9%; fraction unbound [8]: 0.023; Stability [9]: 26%; inhibition at 10 µM [10]: -8%; inhibition at 10 µM [11]: -25%; inhibition at 10 µM [12]: -1%; inhibition at 10 µM [13]: 0%; inhibition at 10 µM [14]: -4%; inhibition [15]: 6.6%; Papp A→B [16]: 87 ×10⁻⁶ cm/s; logD [17]: 2.34
6170	108	Cc1cccc(C#Cc2ccc(CCC(=O)O)cc2)n1	–
1070	92	Cc1ccccc1-c1cc(C#Cc2ccc(CCC(=O)O)cc2)ccn1	–
479	94	O=C(O)CCc1ccc(C#Cc2ccnc(Oc3ccccc3)c2)cc1	–
